Assay results from different studies.
Protocols differ between the studies behind these lines.
Effect on: binding
ITK: Tyrosine-protein kinase ITK/TSK (ITK, Homo sapiens, UniProt Q08881)

The Kd of `CC(C)C[C@H](NC(=O)[C@H](CO)NC(=O)[C@H](Cc1ccc(O)cc1)NC(=O)[C@H](CS)NC(=O)[C@H](CS)NC(=O)[C@@H](N)CCCCN)C(=O)O` is reported as 180 nM (Receptor tyrosine-protein kinase erbB-2 (ERBB2, Homo sapiens, UniProt P04626); fluorescence; pH 7.4).
For `N#CC1(c2ccc(NC(=O)c3cccnc3NCc3ccncc3)cc2)CCCC1`, the Kd was 2490 nM (AMP-activated protein kinase (AMPK) alpha-1/beta-1/gamma-1 (PRKAG1/PRKAA1/PRKAB1, Homo sapiens, UniProt P54619+Q13131+Q9Y478); SPR).
With `CC#CC(=O)N1CC[C@@H](n2cc(-c3ccc(Oc4c(F)cccc4F)cc3)c3c(N)n[nH]c(=O)c32)C1` the Kd was greater than 3000 nM (ITK; competition with immobilised ligand).
For `Cc1cc(Nc2cc3ncccc3c(N[C@@H]3C[C@H]4CC[C@@H](C3)N4CCC#N)n2)n[nH]1`, the Kd was 110 nM (STE20-like serine/threonine-protein kinase (SLK, Homo sapiens, UniProt Q9H2G2); competition with immobilised ligand).
With `Cc1cc2nc3c(=O)[nH]c(=O)nc-3n(C[C@H](O)[C@H](O)[C@H](O)COP(=O)(O)OP(=O)(O)OC[C@H]3O[C@@H](n4cnc5c(N)ncnc54)[C@H](O)[C@@H]3O)c2cc1C` the Kd was 5 nM (CPEB4 (Homo sapiens, UniProt Q17RY0); lysate).
`O=C(O)c1cc(O)c2c(c1)C(=O)c1cccc(O)c1C2=O` has a Kd of 46700 nM (Oxysterols receptor LXR-alpha (NR1H3, Homo sapiens, UniProt Q13133); SPR).
For `O=C1Nc2ccccc2C1=O`, the Kd was 2000 nM (Parkinson disease protein 7 (PARK7, Homo sapiens, UniProt Q99497); SPR).
`FC(F)(F)c1n[nH]cc1-c1nc2ccc3[nH]ncc3c2c2c1CCCC2` gave a Kd of 5800 nM (Tyrosine-protein kinase ABL1, non-phosphorylated (ABL1, Homo sapiens, UniProt P00519); competition with immobilised ligand).
`Cc1cnc(-c2ccc(-c3ccc(NC(=O)Nc4c(F)cc(F)cc4F)cc3F)c3c2C(=O)NC3)[nH]1` gave a Kd of 5.9 nM (ITK; competition with immobilised ligand).
`CC(C)C[C@H](NC(=O)[C@H](C)NC(=O)[C@@H](NC(=O)[C@H](CCCCN)NC(=O)[C@H](CC(=O)O)NC(=O)[C@H](Cc1ccc(OP(=O)(O)O)cc1)NC(=O)[C@H](C)NC(=O)[C@H](CC(N)=O)NC(=O)[C@@H]1CCCN1C(=O)[C@@H](NC(=O)[C@H](CCCNC(=N)N)NC(=O)[C@H](CCCCN)NC(=O)CCCCCNC(=O)CCCC[C@@H]1SC[C@@H]2NC(=O)N[C@@H]21)C(C)C)[C@@H](C)O)C(=O)N[C@@H](C)C(=O)N[C@@H](CC(C)C)C(=O)N[C@@H](CCC(=O)O)C(=O)O` has a Kd of 85500 nM (Tyrosine-protein kinase ABL1, SH2 (ABL1, Homo sapiens, UniProt P00519); ITC).
With `COc1ccc2c(c1)sc(-c1ccc(N(C)C)cc1)[n+]2C` the Kd was 72300 nM (Alpha-synuclein, fibril (SNCA, Homo sapiens, UniProt P37840); SPR).
The Kd of `NS(=O)(=O)c1ccc(C(F)(F)F)cc1` is reported as roughly 70 nM (Carbonic anhydrase 2 (CA2, Homo sapiens, UniProt P00918); ITC).
